Paper PMC10228170 (Journal of Pharmaceutical and Biomedical Analysis, 2023)
Where two headings read alike, the source gives them in different places. Marks after values point to notes of the source that are not given here.

Assays:
[1] = assay type: in vivo; details: rat
Method in brief: (§1)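 Male Sprague-Dawley rats (200 ± 50 g) were fasted 12 h and anaesthetised with urethane 1 g/kg i.p. A blood probe (1.2 cm) sat in the jugular vein and a brain probe (0.7 cm) in the striatum (+0.2 AP, +3.0 ML, −7.5 DV from bregma). Both were perfused with ACD at 2.0 µL/min. Test compound 100 mg/kg i.v. via femoral vein. Dialysates collected every 20 min for 6 h; UHPLC-MS/MS (MRM); noncompartmental parameters; AUC ratios; n = 6.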

[2] = Pharmacokinetics of molnupiravir and NHC in rat blood and brain; assay type: in vivo; details: for concentration at 140 min: intravenous
Method in brief: as §1

[3] = assay type: in vivo; details: male, Sprague-Dawley, rat, iv, 100 mg/kg
Method in brief: as §1

[4] = prodrug molnupiravir, metabolized to NHC in vivo; cited from earlier work
[5] = male, Sprague-Dawley, blood (microdialysate), iv, 100 mg/kg
[6] = male, Sprague-Dawley, blood dialysate, iv, 100 mg/kg
[7] = male, Sprague-Dawley, brain (striatum microdialysate), iv, 100 mg/kg
[8] = male, Sprague-Dawley, brain (striatum) dialysate, iv, 100 mg/kg
[9] = male, Sprague-Dawley, rat, blood (microdialysate), iv, 100 mg/kg
[10] = male, Sprague-Dawley, rat, brain (striatum microdialysate), iv, 100 mg/kg
[11] = brain (striatum microdialysate)

Question: For `CC(C)C(=O)OC[C@H]1O[C@@H](n2ccc(NO)nc2=O)[C@H](O)[C@@H]1O` [Molnupiravir, molnupiravir], which MRT [1, 5] is on record?
Answer: 1.28 h

Question: And the clearance [1, 5]?
Answer: 16 ± 1.28 mL/min/kg

Question: And the AUC [1, 6]?
Answer: 110000 ng·h/mL

Question: And the Cmax [1, 6]?
Answer: 199 ± 16.9 µg/mL

Question: What about the half-life [1, 6] of the same compound?
Answer: 132 ± 32 min

Question: And the MRT [1, 7]?
Answer: 3.97 h

Question: And the Tmax [1, 7]?
Answer: 40 min

Question: What about the AUC [1, 8] of the same compound?
Answer: 1790 ng·h/mL

Question: And the Cmax [1, 8]?
Answer: 0.79 ± 0.22 µg/mL

Question: And the half-life [1, 8]?
Answer: 148 ± 34 min

Question: What about the “AUCbrain/AUCblood (blood-to-brain transfer ratio)” value ([1]; molnupiravir 100 mg/kg i.v. + BNPP 50 mg/kg i.v.) of the same compound?
Answer: 0.02 ± 0.004^a

Question: What about the AUC [2, 9] of the same compound?
Answer: 57200 ng·h/mL

Question: What about the Cmax [2, 9] of the same compound?
Answer: 192 ± 24.1 µg/mL

Question: What about the clearance [2, 9] of the same compound?
Answer: 32.1 ± 4.45 mL/min/kg

Question: And the half-life [2, 9]?
Answer: 9 ± 2 min

Question: What about the concentration at 140 min ([2]; male, Sprague-Dawley, rat, blood dialysate, 100 mg/kg) of the same compound?
Answer: 49.2 ng/mL

Question: And the MRT ([2]; male, Sprague-Dawley, rat, blood dialysate, iv, 100 mg/kg)?
Answer: 18 min

Question: And the AUC [2, 10]?
Answer: 318 ng·h/mL

Question: What about the Cmax [2, 10] of the same compound?
Answer: 0.39 ± 0.1 µg/mL

Question: What about the half-life [2, 10] of the same compound?
Answer: 10 ± 1 min

Question: And the concentration at 140 min ([2]; male, Sprague-Dawley, rat, brain (striatum) dialysate, 100 mg/kg)?
Answer: 103 ng/mL

Question: And the MRT ([2]; male, Sprague-Dawley, rat, brain (striatum) dialysate, iv, 100 mg/kg)?
Answer: 35 min

Question: What about the Tmax ([2]; male, Sprague-Dawley, rat, brain (striatum) dialysate, iv, 100 mg/kg, Tmax, rat brain, molnupiravir 100 mg/kg i.v. alone) of the same compound?
Answer: 40 min

Question: And the “time of biotransformation of molnupiravir to NHC” value ([2]; rat blood, molnupiravir 100 mg/kg i.v.)?
Answer: ≤ 20 min

Question: And the “AUCbrain/AUCblood (blood-to-brain transfer ratio)” value ([2]; rat, molnupiravir 100 mg/kg i.v. alone)?
Answer: 0.005 ± 0.001^b

Question: What about the AUC ([3]; blood (microdialysate)) of the same compound?
Answer: 77400 ng·h/mL

Question: And the Cmax ([3]; blood (microdialysate))?
Answer: 185 ± 18.7 µg/mL

Question: And the MRT ([3]; blood (microdialysate))?
Answer: 29 min

Question: And the clearance ([3]; blood (microdialysate))?
Answer: 21.7 ± 0.66 mL/min/kg

Question: And the half-life ([3]; blood (microdialysate))?
Answer: 35 ± 10 min

Question: What about the AUC [3, 11] of the same compound?
Answer: 755 ng·h/mL

Question: What about the MRT [3, 11] of the same compound?
Answer: 53 min

Question: And the Tmax [3, 11]?
Answer: 40 min

Question: What about the half-life [3, 11] of the same compound?
Answer: 68 ± 22 min

Question: And the Cmax ([3]; brain (striatum) dialysate)?
Answer: 0.5 ± 0.09 µg/mL

Question: What about the bioavailability [4] of the same compound?
Answer: more than 90%
